Screens: PubChem, several laboratories
PfG6PD inh: PfG6PD (Plasmodium falciparum) enzyme inhibition; inhibition, % at 20 µM; PfGluPho enzyme, NADPH resazurin-diaphorase fluorescence; actives 0.78% (n = 350,000);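 active = inhibition reaching at least a set limit at 20 µM in the primary screen, cut at about 59% in these data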;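 also: 0% = DMSO wells with substrate and 100% = DMSO wells lacking glucose-6-phosphate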
TbHK1 inh: T. brucei hexokinase 1 inhibition. recombinant TbHK1, G6PDH-coupled NADH A340. inhibition, % at 10 µM. actives 0.11% (n = 220,000);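 active = inhibition of 50% or more in the single-dose primary screen; inactive = inhibition below 50%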
HKDC1 inh: inhibitors of human hexokinase HKDC1; AID 493160; inhibition, % at 20 µM; Q2TB90; actives 0.16% (n = 340,000); recombinant HKDC1, G6PDH/diaphorase resazurin coupled fluorescence;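 active = inhibition above about 35% when tested at 20 µM, limit read from the data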;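 also: plate controls were DMSO wells with enzyme for no effect and DMSO wells lacking enzyme for full effect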
Target sequence (Q2TB90 whole entry, looked up): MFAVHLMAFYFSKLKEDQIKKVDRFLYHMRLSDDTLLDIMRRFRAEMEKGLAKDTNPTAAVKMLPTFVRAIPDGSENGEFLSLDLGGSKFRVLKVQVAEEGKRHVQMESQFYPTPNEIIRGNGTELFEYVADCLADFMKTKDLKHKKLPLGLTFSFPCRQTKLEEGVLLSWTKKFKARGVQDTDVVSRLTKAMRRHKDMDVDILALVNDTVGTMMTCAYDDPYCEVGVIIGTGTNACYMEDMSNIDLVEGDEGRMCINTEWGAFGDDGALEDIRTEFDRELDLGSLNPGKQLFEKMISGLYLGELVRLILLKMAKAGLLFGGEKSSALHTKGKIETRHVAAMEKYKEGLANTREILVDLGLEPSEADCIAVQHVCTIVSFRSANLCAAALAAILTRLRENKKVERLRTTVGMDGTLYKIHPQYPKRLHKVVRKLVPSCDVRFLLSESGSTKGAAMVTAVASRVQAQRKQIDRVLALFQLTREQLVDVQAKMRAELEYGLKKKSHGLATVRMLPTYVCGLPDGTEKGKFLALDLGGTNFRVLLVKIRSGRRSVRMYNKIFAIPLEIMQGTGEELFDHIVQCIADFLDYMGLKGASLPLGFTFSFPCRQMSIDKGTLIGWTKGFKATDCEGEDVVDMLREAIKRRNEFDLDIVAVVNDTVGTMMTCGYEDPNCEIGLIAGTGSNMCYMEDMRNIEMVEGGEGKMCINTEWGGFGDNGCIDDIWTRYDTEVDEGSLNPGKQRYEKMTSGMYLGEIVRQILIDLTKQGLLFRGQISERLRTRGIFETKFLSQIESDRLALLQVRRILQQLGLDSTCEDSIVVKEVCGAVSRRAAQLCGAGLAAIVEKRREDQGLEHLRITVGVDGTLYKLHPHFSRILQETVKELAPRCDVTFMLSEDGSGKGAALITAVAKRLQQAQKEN
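Test system: recombinant HKDC1 (HK5) hexokinase enzyme, produced in-house; Amount: enzyme 5 µg/mL final; Buffer or medium: Tris pH 8.0 buffer with MgCl2, Tween-20, BSA, BME; Reagent: glucose and ATP substrates; Doses: 20 µM test compound, 1% DMSO; Incubation: 90 min reaction incubation at room temperature, dark; Detection: resorufin fluorescence at 613 nm.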
G6PDH counter: L. mesenteroides G6PDH inhibition counter-screen; Purified L. mesenteroides G6PDH, diaphorase/resazurin coupled fluorescence, 45 min; inhibition, % at 5 µM; actives 0.12% (n = 200,000); in the data active = inhibition above about 50%
Diaphorase inh: inhibits diaphorase or chemically oxidizes, flagging diaphorase assay artifacts; actives 0.69% (n = 190,000); inhibition, % at 20 µM; diaphorase resazurin-to-resorufin fluorescence, NADH, 16 min; bacterial (C. kluyveri) enzyme, not human;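 active = primary screen inhibition at 20 µM above a set limit, cut at about 50% in these data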;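 also: plate controls were DMSO with full reaction for no effect and wells lacking NADH for full effect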
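Test system: bacterial diaphorase enzyme (C. kluyveri); Quantity: 0.14 U/mL diaphorase, enzyme working solution; Times: reaction incubation of 16 min at room temperature; Measured by: fluorescence of resorufin formed from resazurin, Ex 544/Em 590 nm; Benchmarks: positive control minus NADH, DMSO neutral control.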
PfGluPho conf: PfG6PD inhibition, single-dose confirmed; shares compounds with PfG6PD inh; recombinant PfGluPho, NADPH-diaphorase-resazurin fluorescence; inhibition, % at 20 µM; actives 34% (n = 2,400);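 active = inhibition of at least 50% at 20 µM in any single replicate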;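 also: 0% = DMSO with substrate and 100% = DMSO lacking glucose-6-phosphate substrate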
Diaphorase 10uM: diaphorase inhibition or oxidation at 10 uM NADPH; AID 504862; diaphorase-coupled resazurin reduction, fluorescence, NADPH 10 uM; actives 39% (n = 820); shares compounds with PfG6PD inh; inhibition, % at 20 µM;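 active = average inhibition reaching 50% or more with the compound at 20 µM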;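 also: resorufin red fluorescence formed as diaphorase reduces resazurin using NADPH; 0% = DMSO with enzyme and 100% = DMSO without enzyme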
Diaphorase 30uM: inhibits diaphorase or oxidizes, flagging false PfG6PD hits. shares compounds with PfG6PD inh. Diaphorase/resazurin coupled assay, resorufin fluorescence, 30 uM NADPH. inhibition, % at 20 µM. actives 29% (n = 820). AID 504863;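 active = inhibition averaging 50% or more, tested at 20 µM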;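 also: 0% = DMSO with enzyme and 100% = DMSO wells lacking diaphorase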
* hit, by the source's call; ! = not confirmed by another sample. Shown are actives, neighbours in structure and some others; about 1.3% of the full set was active somewhere.

Screening CCOC(=O)N1CCN(Cc2ccccc2Cl)CC1 returned PfG6PD inh -7.9, TbHK1 inh -3.9, HKDC1 inh -6.7, G6PDH counter 15.2 and Diaphorase inh 9.8.
For c1csc(-c2nn3c(C4COc5ccccc5O4)nnc3s2)c1 (centres undefined) the results were PfG6PD inh 59.2*, TbHK1 inh -0.5, HKDC1 inh -5.2, G6PDH counter 2.6, Diaphorase inh 1.7 and PfGluPho conf 8.6.
For CCC(=O)n1nc(-c2cccnc2)nc1NCc1ccc(F)cc1 the results were PfG6PD inh -3.1, TbHK1 inh 1.9, HKDC1 inh -4.0, G6PDH counter 1.0 and Diaphorase inh 11.3.
CC(CCC(=O)NN)C1CCC2C3CCC4CC(O)CCC4(C)C3CCC12C (centres undefined) was read as PfG6PD inh -23.0 and HKDC1 inh 1.0.
Screening Cc1ccc(S(=O)(=O)/N=C(\c2ccccc2)N(C)S(=O)(=O)c2ccc(C)cc2)cc1 returned PfG6PD inh 55.2, TbHK1 inh -2.0, HKDC1 inh -1.6, G6PDH counter -6.8 and Diaphorase inh 18.1.
Screening COc1ccccc1C1CCN(C(=O)c2ccccc2)CC1 returned PfG6PD inh -6.7 and HKDC1 inh -2.4.
`Cc1ccc(-c2csc(NC(=O)c3ccc(Br)cc3)c2C(=O)O)cc1` gave PfG6PD inh 117.1*, HKDC1 inh 16.9, PfGluPho conf 52.6*, Diaphorase 10uM 39.7 and Diaphorase 30uM 34.6.
CCN1CCN(Cc2ccc(NC(=O)c3ccc(C)c(NC(=O)c4ccno4)c3)cc2C(F)(F)F)CC1 was read as PfG6PD inh 18.2, TbHK1 inh -0.2 and HKDC1 inh 4.5.
For CN(C)c1nc(=NCc2cccs2)ss1 the results were PfG6PD inh 60.5*, HKDC1 inh -27.3, PfGluPho conf 49.3*, Diaphorase 10uM 4.5 and Diaphorase 30uM -4.3.
`O=[N+]([O-])c1ccc2c(c1Nc1ccccc1Cl)=NC1(CCCCC1)N=2` gave PfG6PD inh 22.0, TbHK1 inh -6.1 and HKDC1 inh 0.6.
For O=S(=O)(Nc1ccc2oc(-c3ccccc3)nc2c1)c1ccccc1 the results were PfG6PD inh 88.0*, TbHK1 inh -6.5, HKDC1 inh 6.0, G6PDH counter 6.4, Diaphorase inh 16.2 and PfGluPho conf 37.7.
For CCc1cc(N2CCOCC2)cc2c1[nH]c1ccccc12 the results were PfG6PD inh 67.1*, TbHK1 inh -7.2, HKDC1 inh 6.0, G6PDH counter 29.2, Diaphorase inh 52.7* and PfGluPho conf 44.5.
For O=C(Nc1ccn(Cc2ccccc2)n1)c1ccc2c(c1)OCO2 the results were PfG6PD inh 1.2, TbHK1 inh -0.6, HKDC1 inh -7.4, G6PDH counter 5.5 and Diaphorase inh 8.0.
CCc1c(C(=O)Nc2ccccc2)c(C)[nH]c(=S)c1C#N was read as PfG6PD inh 59.1*, TbHK1 inh -20.9, HKDC1 inh 5.8, G6PDH counter 0.1, Diaphorase inh 15.2, PfGluPho conf 54.4*, Diaphorase 10uM -28.7 and Diaphorase 30uM -19.5.
Screening CC(=O)c1cccc(S(=O)(=O)Nc2ccc3nc(C)sc3c2)c1 returned PfG6PD inh -15.7, TbHK1 inh 8.3, HKDC1 inh 0.1, G6PDH counter 5.3 and Diaphorase inh 3.4.
For COc1ccc(OC)c(/C=N\NC(=O)CSc2nnc(CCCc3ccc(OC)c(C)c3)o2)c1 the results were PfG6PD inh 96.1*, TbHK1 inh 0.3, HKDC1 inh 2.1, G6PDH counter 3.9, Diaphorase inh 15.2 and PfGluPho conf 22.1.
O=c1c2ccccc2sn1-c1ccc(S(=O)(=O)N2CCCC2)cc1 was read as PfG6PD inh 111.3*, TbHK1 inh 12.8, HKDC1 inh 2.4, G6PDH counter 5.3, Diaphorase inh -10.3, PfGluPho conf 104.7*, Diaphorase 10uM -8.9 and Diaphorase 30uM -4.8.
Screening O=S1(=O)N=C(Nc2ccc(N3CCOCC3)cc2)c2ccccc21 returned PfG6PD inh -1.6, TbHK1 inh -11.5, HKDC1 inh -6.2, G6PDH counter 1.5 and Diaphorase inh 13.2.
N#Cc1c(N)n[nH]c1-c1cc2c([nH]1)CCCC2 was read as PfG6PD inh 1.1, TbHK1 inh 1.2, HKDC1 inh 1.8, G6PDH counter 2.9 and Diaphorase inh 24.2.
CCCCCn1c(-c2ccco2)nc2nc3ccccc3nc21 was read as PfG6PD inh 63.6*, TbHK1 inh -26.0, HKDC1 inh 0.8, G6PDH counter -23.6, Diaphorase inh 14.1 and PfGluPho conf 34.3.
`Oc1ccc(NCc2cccc(OCc3ccccc3)c2)cc1` gave PfG6PD inh 59.3*, TbHK1 inh -1.8, HKDC1 inh 8.2, G6PDH counter 17.6, Diaphorase inh 42.9 and PfGluPho conf 3.6.
Screening Cc1ccc(-c2nc3cc(NS(=O)(=O)c4ccc(C)cc4)ccc3o2)cc1 returned PfG6PD inh 22.0, TbHK1 inh -4.8, HKDC1 inh -3.7, G6PDH counter 5.6 and Diaphorase inh 24.5.
`CC1(c2nnc(-c3ccncc3)o2)CC(c2c(Cl)cccc2Cl)=NO1` (centres undefined) gave PfG6PD inh -6.7, TbHK1 inh -22.6 and HKDC1 inh -2.8.
`CC(C)(C)NC(=O)C(c1ccc(-c2ccccc2)cc1)N(C[C@H]1CC[C@@H]([C@@H]2CC[C@H](CO)O2)O1)C(=O)c1ccc2ccccc2c1` (some centres undefined) gave PfG6PD inh 38.5 and HKDC1 inh 0.8.
Screening CSc1nnc(NC(=O)c2ccc3c(c2)OCO3)s1 returned PfG6PD inh 96.4*, HKDC1 inh -2.0, PfGluPho conf 74.1*, Diaphorase 10uM 49.0 and Diaphorase 30uM 47.8.
Cc1[nH]c(=S)c(C#N)c(C)c1C(=O)Nc1ccccc1 was read as PfG6PD inh 61.8*, TbHK1 inh -8.6, HKDC1 inh -5.7, G6PDH counter 1.7, Diaphorase inh 13.8 and PfGluPho conf 37.4.
For Clc1nssc1=Nc1ccc(Br)cc1 the results were PfG6PD inh 78.6*, TbHK1 inh 5.9, HKDC1 inh -14.4, G6PDH counter -0.4, Diaphorase inh 21.0 and PfGluPho conf 29.1.
CC(Nc1cccc2ccccc12)C(=O)N/N=C/c1ccc([N+](=O)[O-])cc1 (centres undefined) was read as PfG6PD inh 21.8, TbHK1 inh -19.3, HKDC1 inh 15.2, G6PDH counter -1.3 and Diaphorase inh 16.8.
`CC(C)(C)c1csc(NC(=O)Cn2cnc3ccccc3c2=O)n1` gave PfG6PD inh 68.3*, TbHK1 inh 3.2, HKDC1 inh -6.0, G6PDH counter -9.1, Diaphorase inh 15.3 and PfGluPho conf -4.3.
For O=S(=O)(c1ccc2oc(=S)[nH]c2c1)N1CCOCC1 the results were PfG6PD inh 65.6*, HKDC1 inh -7.0 and PfGluPho conf 19.5.
`COc1ccc(-c2[nH]ncc2CNC(C)CCn2cccn2)c(F)c1` (centres undefined) gave PfG6PD inh -3.0, TbHK1 inh -5.4, HKDC1 inh -2.6, G6PDH counter 16.6 and Diaphorase inh -13.0.
O=C1CCCC(O)=C1C(C#Cc1ccccc1)C1=C(O)CCCC1=O was read as PfG6PD inh 63.9*, TbHK1 inh 5.0, HKDC1 inh 28.7, G6PDH counter -19.4, Diaphorase inh 25.3 and PfGluPho conf 39.7.
